These results are taken from ChEMBL document CHEMBL3817802, “Discovery of Benzofuran Derivatives that Collaborate with Insulin-Like Growth Factor 1 (IGF-1) to Promote Neuroprotection” (J Med Chem, 2016).

The nature of data set [1]: Metabolic clearance in human liver microsomes at 1 umol/L by LC/MS/MS analysis. The conditions noted are these: read-out: CLH. Type of data set: ADME.
The nature of data set [2]: (§1) Neuroprotective activity against serum starvation-induced cell death in Sprague-Dawley rat primary neural cells assessed as neuronal survival rate incubated for 3 days in presence of 100 ng/ml human recombinant IGF-1 by beta3-tubulin-detecting cell-ELISA relative to control. The conditions noted are these: Primary neuron, 72 h. Type of data set: functional, cell-based. A digest of the protocol: (§2)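 Primary neural cells were taken from rat hippocampal and cerebral cortical tissue and grown 4 days in serum-containing medium. They were then switched to serum-free medium for 3 days, with 100 ng/mL IGF-1 plus test agent, to induce starvation death. Neurons were counted by cell-ELISA for βIII-tubulin immunoreactivity. EC50 was reported with its 95% confidence interval.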

For data set [3], the target named is CYP2C9 (Homo sapiens, UniProt P11712). Briefly: Inhibition of CYP2C9 in human liver microsomes at 10 uM incubated for 30 mins by HPLC analysis. Type of data set: ADME.
Data set [4] in a line: Oral bioavailability in Sprague-Dawley rat at 1 mg/kg by LC/MS/MS analysis. It is filed as ADME, organism-based. The settings on record: in vivo.
Data set [5] is described as follows: Ratio of drug level in brain to plasma of Sprague-Dawley rat at 0.1 mg/kg, iv by cassette dosing measured at 1 hr by LC/MS/MS analysis. It is filed as ADME, organism-based.
A short description of data set [6]: Neuroprotective activity against serum starvation-induced cell death in Sprague-Dawley rat primary neural cells assessed as neuronal survival rate at 10 uM incubated for 3 days in presence of 100 ng/ml human recombinant IGF-1 by beta3-tubulin-detecting cell-ELISA relative to control. It is filed as functional, Primary neuron. A digest of the protocol:
(§3)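 Primary neural cells from rat hippocampal and cerebral cortical tissue were grown 4 days in serum-containing medium, then 3 days serum-free to induce death, with or without IGF-1. The line's compound concentration was present during the serum-free phase. Neuron number was estimated by cell-ELISA for βIII-tubulin immunoreactivity. Data are mean ± SEM of four wells.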

Data set [7] deals with HepG2. The data set can be described thus: Cytotoxicity against human HepG2 cells assessed as decrease in cellular ATP content at 100 uM after 1 day. The conditions noted are these: hepg2, 24 h. It is filed as cell-based. Also on record: scale not given: the % may be the effect or the level left.
The nature of data set [8]: Neuroprotective activity against serum starvation-induced cell death in Sprague-Dawley rat primary neural cells assessed as neuronal survival rate at 1 umol/L incubated for 3 days by beta3-tubulin-detecting cell-ELISA relative to control. It is filed as functional, Primary neuron. The gist of the method:
as §3

Data set [9] can be described thus: Neuroprotective activity against serum starvation-induced cell death in Sprague-Dawley rat primary neural cells assessed as neuronal survival rate at 1 umol/L incubated for 3 days in presence of 3 to 100 ng/ml human recombinant IGF-1 by beta3-tubulin-detecting cell-ELISA. It is filed as functional, Primary neuron. The gist of the method: as §3
The subject of data set [10] is Primary neuron. The data set is described as §1. It is filed as functional, cell-based. The gist of the method: as §2
Data set [11] is described as follows: Neuroprotective activity against serum starvation-induced cell death in Sprague-Dawley rat primary neural cells assessed as neuronal survival rate at 0.33 uM incubated for 3 days in presence of 100 ng/ml human recombinant IGF-1 by beta3-tubulin-detecting cell-ELISA relative to control. It is filed as functional, Primary neuron. The gist of the method: as §3

Chain of CYP2C9 (P11712 whole entry): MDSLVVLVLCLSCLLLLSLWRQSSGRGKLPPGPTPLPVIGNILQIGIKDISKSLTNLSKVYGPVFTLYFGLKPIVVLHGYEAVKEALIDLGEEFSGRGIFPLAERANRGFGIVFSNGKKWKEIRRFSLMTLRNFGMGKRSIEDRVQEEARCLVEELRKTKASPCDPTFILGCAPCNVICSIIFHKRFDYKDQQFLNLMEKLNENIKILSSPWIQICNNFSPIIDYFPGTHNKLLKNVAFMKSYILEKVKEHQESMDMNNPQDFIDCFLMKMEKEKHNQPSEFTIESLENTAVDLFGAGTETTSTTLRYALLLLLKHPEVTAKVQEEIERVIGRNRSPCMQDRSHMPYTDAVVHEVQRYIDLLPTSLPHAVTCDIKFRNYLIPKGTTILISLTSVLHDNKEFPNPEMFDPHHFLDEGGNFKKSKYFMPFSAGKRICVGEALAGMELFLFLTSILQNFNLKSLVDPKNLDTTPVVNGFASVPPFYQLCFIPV

Take `COc1ccc(N2CCCN(c3c(C)c(C)c4c(c3C)CC(C)(C)O4)CC2)cc1`: the microsomal CLint at 1 µM in data set [1] came out at 87 µL/min/mg. Further, in data set [2], the EC50 was determined as 76 nM.
Regarding `COc1ccc(N2CCN(c3c(C)c(C)c4c(c3C)CCO4)CC2)cc1`, the EC50 in [2] is 230 nM.
As to `COc1ccc(N2CCN(c3c(C)c(C)c4c(c3C)C(=O)C(C)(C)CO4)CC2)cc1`, in data set [3], the inhibition at 0.5 h, 10 µM is 42.1%. For the same compound, the EC50 in data set [2] amounted to 510 nM.
In the case of `Cc1c(C)c(N2CCN(c3ccc(Cl)cc3)CC2)c(C)c2c1OC(C)(C)C2`, the EC50 in data set [2] amounted to 660 nM.
As to `COc1ccc(N2CCN(c3c(C)c(C)c4c(c3C)CC(C)(C)O4)CC2)cn1`, the EC50 in data set [2] was found to be 620 nM.
On to `Cc1c(C)c(N2CCN(c3ccc(F)cc3)CC2)c(C)c2c1OC(C)(C)C2`, for which the EC50 in data set [2] was found to be 300 nM.
`COc1ccc(N2CCN(c3c(C)c(C)c4c(c3C)C(=O)C(C)(C)O4)CC2)cc1` registered a bioavailability in data set [4] of 42.3%. Besides, the concentration ratio (Kp) at 1 h in [5] worked out at 3.4. Moreover, in data set [3], the inhibition at 0.5 h, 10 µM turned out to be 83.4%. Besides, the EC50 in data set [2] stood at 120 nM.
With `COc1ccc(N2CCN(c3c(C)c(C)c4c(c3C)CC(C)(C)O4)CC2)c(OC)c1`, the EC50 in data set [2] was 390 nM.
Regarding `COc1ccc(N2CCN(c3c(C)c(C)c4c(c3C)C[C@H](C)O4)CC2)cc1`, the EC50 in data set [2] came to 460 nM.
On to `COc1ccc(N2CCN(c3c(C)c(C)c4c(c3C)CC(C)(C)O4)CC2)cc1OC`, for which, in data set [2], the EC50 was 270 nM.
For `Cc1c(C)c(N2CCNCC2)c(C)c2c1OC(C)(C)C2`, the Survival in [6] is 20%.
Turning to `CC(=O)c1ccc(N2CCN(c3c(C)c(C)c4c(c3C)CC(C)(C)O4)CC2)cc1`, the EC50 in data set [2] is 150 nM. In data set [7], the Activity was 68%.
On to `Cc1c(C)c(N2CCN(c3ccc(C#N)cc3)CC2)c(C)c2c1OC(C)(C)C2`, for which the EC50 in data set [2] was greater than 1000 nM.
With `Cc1ccc(N2CCN(c3c(C)c(C)c4c(c3C)CC(C)(C)O4)CC2)cc1`, in data set [1], the microsomal CLint at 1 µM came to 30 µL/min/mg. Also, in data set [2], the EC50 came to 130 nM.
In the case of `COc1ccc(CN2CCN(c3c(C)c(C)c4c(c3C)CC(C)(C)O4)CC2)cc1`, in data set [2], the EC50 stood at 680 nM.
For the compound `COc1ccc(N2CCN(c3c(C)c(C)c4c(c3C)C[C@](C)(CO)O4)CC2)cc1`, the EC50 in [2] came out at 630 nM.
The same measure, in the same setting: under `COc1ccc(C2CN(c3c(C)c(C)c4c(c3C)CC(C)(C)O4)CCO2)cc1` (racemic) stands 370 nM.
Take `COc1ccc(N2CCN(c3c(C)c(C)c4c(c3C)C[C@@](C)(CO)O4)CC2)cc1`: in data set [2], the EC50 was 700 nM.
For `COc1ccc(N2CCN(c3c(C)c(C)c4c(c3C)C[C@@H](C)O4)CC2)cc1`, in [2], the EC50 is 440 nM.
For `Cc1c(C)c(N2CCN(c3ccccc3)CC2)c(C)c2c1OC(C)(C)C2`, in data set [2], the concentration for a half-maximal effect (EC50) amounted to 380 nM.
With `COc1ccc(N2CCN(c3c(C)c(C)c4c(c3C)CC(C)(C)O4)CC2)cc1`, in [5], the Kp at 1 h amounted to 2.9. Besides, the inhibition at 0.5 h, 10 µM in [3] is -0.9%. Besides, the microsomal CLint at 1 µM in [1] stood at 2 µL/min/mg. Further, the “fold change (FC)” value is on record as 3 in data set [8], 6 in [9] and 3 in [11]. The EC50 in [2] amounted to 150 nM. The Activity entry is “Dose-dependent effect” in data set [10] and 93.3% in [7].
With `COc1ccc(C2CN(c3c(C)c(C)c4c(c3C)CC(C)(C)O4)CCN2C)cc1` (racemic), the EC50 in data set [2] was 550 nM.
